Experiments:
[1] = Cmax in fasted healthy human plasma at 400 mg administered as single dose suspension after consumption of high fat meal; format: ADME, organism-based; set-up: dose 400 mg
Outline: (§1)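 In a crossover of 12 healthy subjects, each took a single 400 mg oral suspension dose 5 min before, midway through (about 10 min into a 20-min meal), or 20 min after a high-fat meal of about 50 g fat. Plasma was drawn 0–168 h and measured by LC-MS/MS. Parameters are noncompartmental, with AUC to the last measurable time.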

[2] = Apparent total body clearance in fasted healthy human at 400 mg administered as single dose suspension; format: ADME, organism-based; details: in vivo
[3] = Apparent total body clearance in fasted healthy human at 400 mg administered as single dose suspension coadministered with proton pump inhibitor; format: ADME, organism-based; details: in vivo
Outline: (§2)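 This was a four-way crossover in 12 healthy subjects with 7–10 day washouts. Each took one fasting 400 mg oral suspension dose, with 12 oz ginger ale and/or esomeprazole 40 mg once each morning on days −2 to 1, with dosing on day 1. Plasma was sampled 0–168 h and measured by LC-MS/MS (LLOQ 5.00 ng/ml). Analysis was noncompartmental, with CL/F = dose/AUC_I and V/F = (CL/F)/K.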

[4] = Tmax in fasted healthy human at 400 mg administered as single dose suspension after consumption of high fat meal; format: ADME, organism-based; details: in vivo
Outline: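 Single oral suspension dose in healthy volunteers while fasting, 5 min before, midway through (about 10 min into a 20-min meal), or 20 min after a high-fat meal (approx 50 g fat); four-way crossover, 7–10-day washout. Plasma 0–168 h by LC-MS/MS (LLOQ 5.00 ng/ml). t1/2 = ln(2)/K; Tmax median.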

[5] = Apparent volume of distribution in fasted healthy human at 400 mg administered as single dose suspension coadministered with proton pump inhibitor; format: ADME, organism-based; details: in vivo, read-out: Vc/F; outline: as §2
[6] = tested on: Homo sapiens; test: Toxicity in healthy human assessed as adverse events at 200 mg QID, po administered as suspension for 7 days coadministered with nutritional supplement; format: organism-based; details: in vivo, 168 h
Outline: (§3)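 Healthy volunteers monitored for adverse events, vital signs, clinical laboratory values and 12-lead ECG. Adverse events tabulated by body system or organ class and severity and summarized by treatment across the crossover regimens.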

[7] = Apparent volume of distribution in fasted healthy human at 400 mg administered as single dose suspension 5 mins before consumption of high fat meal; format: ADME, organism-based; details: in vivo, read-out: Vc/F; outline: as §1
[8] = tested on: Homo sapiens; test: Toxicity in healthy human assessed as nausea at 400 mg administered as single dose suspension coadministered with nutritional supplement and 10 mg metoclopramide; format: organism-based; details: in vivo
Outline: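 Three-way randomized crossover in 13 healthy volunteers with a 7- to 10-day washout. Each period was one 400-mg oral posaconazole suspension dose with a nutritional supplement. Metoclopramide 10 mg was given orally three times daily on the day before and the day of dosing; loperamide was a single 4 mg. Safety was assessed from adverse events, tabulated by body system and severity per treatment.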

[9] = Half life in healthy human at 400 mg administered as single dose suspension coadministered with nutritional supplement and 4 mg loperamide as two 2 mg tablets; format: ADME, organism-based; details: in vivo
Outline: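 Oral suspension (40 mg/ml) single dose with nutritional supplement plus loperamide 4 mg single dose, healthy volunteers, three-way crossover with 7–10-day washout. EDTA plasma drawn predose and 1–168 h postdose. LC-MS/MS assay (LLOQ 5.00 ng/ml). Noncompartmental parameters; Tmax reported as median (range).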

[10] = Cmax in fasted healthy human plasma at 200 mg QID, po administered as suspension for 7 days; format: ADME, organism-based; set-up: dose 200 mg, route oral
Outline: (§4)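 Twelve healthy subjects took oral suspension for 7 days as 400 mg BID or 200 mg QID, either fasting or with a Boost-type nutritional supplement, in a crossover with 14–21 day washouts. Nonfat snacks of 800 cal/day or less were allowed. Plasma was sampled 0–168 h after the day-7 morning dose only and analysed by LC-MS/MS. AUC is AUC_τ, normalized to dose.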

[11] = Cmax in healthy human plasma at 400 mg BID, po administered as suspension for 7 days coadministered with nutritional supplement; format: ADME, organism-based; set-up: dose 400 mg, route oral; outline: as §4
[12] = Tmax in fasted healthy human at 200 mg QID, po administered as suspension for 7 days; format: ADME, organism-based; details: in vivo
Outline: (§5)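 Healthy volunteers given oral suspension (40 mg/ml) for 7 days, fasted or with nutritional supplement (Boost); four-way crossover, 14–21-day washout, nonfat snacks ≤800 cal/day allowed. On day 7 only the morning dose was given; plasma sampled predose to 168 h after it. LC-MS/MS (LLOQ 5.00 ng/ml). t1/2 = ln(2)/K from log-linear terminal slope; Tmax as median.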

[13] = Tmax in fasted healthy human at 400 mg administered as single dose suspension coadministered with proton pump inhibitor; format: ADME, organism-based; details: in vivo
Outline: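 Single oral suspension dose in fasting healthy volunteers, alone, with 12 oz ginger ale, after esomeprazole 40 mg once each morning days −2 to 1, or both; four-way crossover, 7–10-day washout. EDTA plasma 0–168 h. LC-MS/MS (LLOQ 5.00 ng/ml). t1/2 = ln(2)/K from terminal log-linear regression; Tmax median.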

[14] = Apparent total body clearance in fasted healthy human at 400 mg administered as single dose suspension coadministered with acidic carbonated beverage and proton pump inhibitor; format: ADME, organism-based; details: in vivo; outline: as §2
[15] = Apparent volume of distribution in healthy human at 400 mg administered as single dose suspension coadministered with nutritional supplement; format: ADME, organism-based; details: in vivo
Outline: (§6)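 A three-way crossover in 13 healthy subjects gave one 400 mg oral suspension dose with a nutritional supplement, either alone, with metoclopramide 10 mg orally three times daily on the day before and the day of dosing, or with a single 4 mg dose of loperamide. Plasma was taken 0–168 h for LC-MS/MS. Analysis was noncompartmental.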

[16] = Half life in fasted healthy human at 400 mg BID, po administered as suspension for 7 days; format: ADME, organism-based; details: in vivo; outline: as §5
[17] = Apparent total body clearance in fasted healthy human at 400 mg administered as single dose suspension coadministered with acidic carbonated beverage; format: ADME, organism-based; details: in vivo; outline: as §2
[18] = Half life in healthy human at 200 mg QID, po administered as suspension for 7 days coadministered with nutritional supplement; format: ADME, organism-based; details: in vivo; outline: as §5
[19] = tested on: Homo sapiens; test: Toxicity in healthy human assessed as headache at 200 mg QID, po administered as suspension for 7 days; format: organism-based; details: in vivo, 168 h
Outline: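 Healthy volunteers (n = 12) took oral posaconazole suspension (40 mg/ml) for 7 days in a four-way randomized crossover with a 14- to 21-day washout. Subjects stayed fasted throughout, with nonfat snacks up to 800 cal/day allowed. Where given, Boost was taken with each dose. Safety covered adverse events, vital signs, clinical labs and 12-lead ECG, with AEs tabulated by body system and severity per treatment.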

[20] = Tmax in healthy human at 200 mg QID, po administered as suspension for 7 days coadministered with nutritional supplement; format: ADME, organism-based; details: in vivo; outline: as §5
[21] = Apparent volume of distribution in fasted healthy human at 400 mg administered as single dose suspension after 20 mins after consumption of high fat meal; format: ADME, organism-based; details: in vivo, po; outline: as §1
[22] = Apparent volume of distribution in fasted healthy human at 400 mg administered as single dose suspension; format: ADME, organism-based; details: in vivo, read-out: Vc/F
[23] = Cmax in healthy human plasma at 400 mg administered as single dose suspension coadministered with nutritional supplement; format: ADME, organism-based; set-up: dose 400 mg; outline: as §6
[24] = tested on: Homo sapiens; test: Toxicity in healthy human assessed as adverse events at 400 mg administered as single dose suspension after consumption of high fat meal; format: organism-based; details: in vivo; outline: as §3
[25] = Cmax in fasted healthy human plasma at 400 mg BID, po administered as suspension for 7 days; format: ADME, organism-based; set-up: dose 400 mg, route oral; outline: as §4
[26] = Apparent total body clearance in fasted healthy human at 400 mg administered as single dose suspension after consumption of high fat meal; format: ADME, organism-based; details: in vivo; outline: as §1

CC[C@@H]([C@H](C)O)n1ncn(-c2ccc(N3CCN(c4ccc(OC[C@@H]5CO[C@@](Cn6cncn6)(c6ccc(F)cc6F)C5)cc4)CC3)cc2)c1=O [POSACONAZOLE]
Cmax [1]: 544 ng/mL | CL/F [2]: 1390 mL/min | CL/F [3]: 1930 mL/min | Tmax [4]: 6 h | Vd/F [5]: 4350 L | Activity [6]: 75% | Vd/F [7]: 1900 L | Activity [8]: 23% | half-life [9]: 27.5 h | Cmax [10]: 2300 ng/mL | Cmax [11]: 1590 ng/mL | Tmax [12]: 4 h | Tmax [13]: 6 h | CL/F [14]: 1620 mL/min | Vd/F [15]: 1660 L | half-life [16]: 25.7 h | CL/F [17]: 870 mL/min | half-life [18]: 27.8 h | Activity [19]: 25% | Tmax [20]: 4 h | Vd/F [21]: 757 L | Vd/F [22]: 3580 L | Cmax [23]: 303 ng/mL | Activity [24]: 25% | Cmax [25]: 982 ng/mL | CL/F [26]: 395 mL/min

From ChEMBL document CHEMBL1671645, “Pharmacokinetics and absorption of posaconazole oral suspension under various gastric conditions in healthy volunteers” (Antimicrob Agents Chemother, 2009)
